Test results published in ChEMBL document CHEMBL4359813, “Synthesis and antimycobacterial activity of imidazo[1,2-b][1,2,4,5]tetrazines” (2019).
Values after ≈ are worked out from the molar mass of the structure shown. Active and inactive are the calls of the source. The calls are words filed in the database; no cut-off is given here.

Legend:
[1] = tested on: Mycolicibacterium smegmatis; experiment: Antimycobacterial activity against Mycobacterium smegmatis atR17 assessed as decrease in drug resistance at 10 nmol/disc after 2 to 3 days by paper disc method; type: functional, organism-based
Procedure, shortened: (§1)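 Mutant M. smegmatis strains were grown in Middlebrook 7H9/OADC/Tween/glycerol to OD600 1.2. Cultures were diluted 1:9:10 (culture:water:M290) and overlaid on M290 agar. Commercial or impregnated paper discs were applied and plates incubated 2–3 days at 37 °C. Inhibition halos were measured to 1 mm, run in triplicate, mean ± SD.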

[2] = tested on: Mycolicibacterium smegmatis; experiment: Antimycobacterial activity against Mycobacterium smegmatis atR10 assessed as decrease in drug resistance development at 10 nmol/disc after 2 to 3 days by paper disc method; type: functional, organism-based; procedure, shortened: as §1
[3] = tested on: Mycolicibacterium smegmatis; experiment: Antimycobacterial activity against Mycobacterium smegmatis atR37 assessed as decrease in drug resistance development at 300 nmol/disc after 2 to 3 days by paper disc method; type: functional, organism-based
Procedure, shortened: (§2)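 Drug-resistant M. smegmatis mc2 155 mutants, isolated on M290 agar with 3.5-4× MIC of compound and resistance re-confirmed, grown in Middlebrook 7H9 (OADC, 0.1% Tween-80, 0.4% glycerol) to OD600 1.2. Diluted 1:9:10 culture:water:M290 and poured as top layer on M290 agar. Impregnated paper discs applied; 37 °C for 2–3 days. Halos measured to nearest 1 mm; triplicates, mean ± SD versus control strain.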

[4] = tested on: Mycolicibacterium smegmatis; experiment: Antimycobacterial activity against Mycobacterium smegmatis atR8 assessed as decrease in drug resistance development at 300 nmol/disc after 2 to 3 days by paper disc method; type: functional, organism-based; procedure, shortened: as §2
[5] = tested on: Mycobacterium tuberculosis; experiment: Antimycobacterial activity against Mycobacterium tuberculosis H37Rv in liquid medium; type: functional
Procedure, shortened: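 M. tuberculosis H37Rv; MIC determined in liquid medium on the automated Bactec MGIT 960 system.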

[6] = tested on: Mycolicibacterium smegmatis; experiment: Antimycobacterial activity against Mycobacterium smegmatis atR33 in liquid medium after 48 hrs by two-fold serial dilution method; type: functional; conditions: atR33, 48 h
Procedure, shortened: (§3)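 M. smegmatis resistant mutants were isolated on M290 agar containing 3.5-4× MIC of the test compound at 30°C and resistance was reconfirmed. MIC was then run in Lemco-Tw broth (Tween-80 0.05%). An overnight culture was diluted 1:200, and two-fold serial dilutions in DMSO were added. Plates were incubated at 37°C and 250 rpm for 48 h. MIC was read as the lowest concentration with no visible growth.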

[7] = tested on: Mycolicibacterium smegmatis; experiment: Antimycobacterial activity against Mycobacterium smegmatis atR1 assessed as decrease in drug resistance development at 300 nmol/disc after 2 to 3 days by paper disc method; type: functional, organism-based; procedure, shortened: as §1
[8] = tested on: Mycolicibacterium smegmatis; experiment: Antimycobacterial activity against Mycobacterium smegmatis atR11 in liquid medium after 48 hrs by two-fold serial dilution method; type: functional; conditions: atR11, 48 h; procedure, shortened: as §3
[9] = tested on: Mycolicibacterium smegmatis; experiment: Antimycobacterial activity against Mycobacterium smegmatis atR11 assessed as decrease in drug resistance development at 300 nmol/disc after 2 to 3 days by paper disc method; type: functional, organism-based; procedure, shortened: as §1
[10] = tested on: Mycolicibacterium smegmatis; experiment: Antimycobacterial activity against Mycobacterium smegmatis atR19 assessed as decrease in drug resistance development at 300 nmol/disc after 2 to 3 days by paper disc method; type: functional, organism-based; procedure, shortened: as §1
[11] = tested on: Mycolicibacterium smegmatis; experiment: Antimycobacterial activity against Mycobacterium smegmatis MC2 155 in solid medium by two-fold serial dilution method; type: functional
Procedure, shortened: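 M290 soybean-casein agar plates carried two-fold compound dilutions, 8–64 or 8–128 µg/ml, some with extra 20 or 25 µg/ml plates.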

[12] = tested on: Mycolicibacterium smegmatis; experiment: Antimycobacterial activity against Mycobacterium smegmatis atR2 assessed as decrease in drug resistance development at 300 nmol/disc after 2 to 3 days by paper disc method; type: functional, organism-based; procedure, shortened: as §1
[13] = tested on: Mycolicibacterium smegmatis; experiment: Antimycobacterial activity against Mycobacterium smegmatis atR2 in liquid medium after 48 hrs by two-fold serial dilution method; type: functional; conditions: atR2, 48 h; procedure, shortened: as §3
[14] = tested on: Mycolicibacterium smegmatis; experiment: Antimycobacterial activity against Mycobacterium smegmatis atR8 in liquid medium after 48 hrs by two-fold serial dilution method; type: functional; conditions: atR8, 48 h; procedure, shortened: as §3
[15] = tested on: Mycolicibacterium smegmatis; experiment: Antimycobacterial activity against Mycobacterium smegmatis atR9 in liquid medium after 48 hrs by two-fold serial dilution method; type: functional; conditions: atR9, 48 h; procedure, shortened: as §3
[16] = tested on: Mycolicibacterium smegmatis; experiment: Antimycobacterial activity against Mycobacterium smegmatis atR40 assessed as decrease in drug resistance development at 300 nmol/disc after 2 to 3 days by paper disc method; type: functional, organism-based; procedure, shortened: as §2
[17] = tested on: Mycolicibacterium smegmatis; experiment: Antimycobacterial activity against Mycobacterium smegmatis atR17 in liquid medium after 48 hrs by two-fold serial dilution method; type: functional; conditions: atR17, 48 h; procedure, shortened: as §3
[18] = tested on: Mycolicibacterium smegmatis; experiment: Antimycobacterial activity against Mycobacterium smegmatis atR17 assessed as decrease in drug resistance development at 300 nmol/disc after 2 to 3 days by paper disc method; type: functional, organism-based; procedure, shortened: as §1
[19] = tested on: Mycolicibacterium smegmatis; experiment: Antimycobacterial activity against Mycobacterium smegmatis atR1 in liquid medium after 48 hrs by two-fold serial dilution method; type: functional; conditions: atR1, 48 h; procedure, shortened: as §3
[20] = tested on: Mycolicibacterium smegmatis; experiment: Antimycobacterial activity against Mycobacterium smegmatis atR14 in liquid medium after 48 hrs by two-fold serial dilution method; type: functional; conditions: atR14, 48 h; procedure, shortened: as §3
[21] = tested on: Mycolicibacterium smegmatis; experiment: Antimycobacterial activity against Mycobacterium smegmatis atR10 assessed as decrease in drug resistance development at 300 nmol/disc after 2 to 3 days by paper disc method; type: functional, organism-based; procedure, shortened: as §1
[22] = tested on: Mycolicibacterium smegmatis; experiment: Antimycobacterial activity against Mycobacterium smegmatis atR14 assessed as decrease in drug resistance development at 300 nmol/disc after 2 to 3 days by paper disc method; type: functional, organism-based; procedure, shortened: as §1
[23] = tested on: Mycolicibacterium smegmatis; experiment: Antimycobacterial activity against Mycobacterium smegmatis MC2 155 in liquid medium after 48 hrs by two-fold serial dilution method; type: functional; conditions: MC2 155, 48 h
Procedure, shortened: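 M. smegmatis mc2 155 grown overnight in Lemco-Tw broth, diluted 1:200 in fresh broth. […] Top wells could carry 4% DMSO. Incubated 48 h at 37 °C with shaking at 250 rpm. MIC is the lowest concentration with no visible growth.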

[24] = tested on: Mycolicibacterium smegmatis; experiment: Antimycobacterial activity against Mycobacterium smegmatis atR40 in liquid medium after 48 hrs by two-fold serial dilution method; type: functional; conditions: atR40, 48 h; procedure, shortened: as §3
[25] = tested on: Mycolicibacterium smegmatis; experiment: Antimycobacterial activity against Mycobacterium smegmatis atR10 in liquid medium after 48 hrs by two-fold serial dilution method; type: functional; conditions: atR10, 48 h; procedure, shortened: as §3
[26] = tested on: Mycolicibacterium smegmatis; experiment: Antimycobacterial activity against Mycobacterium smegmatis atR37 in liquid medium after 48 hrs by two-fold serial dilution method; type: functional; conditions: atR37, 48 h; procedure, shortened: as §3
[27] = tested on: Mycolicibacterium smegmatis; experiment: Antimycobacterial activity against Mycobacterium smegmatis atR19 in liquid medium after 48 hrs by two-fold serial dilution method; type: functional; conditions: atR19, 48 h; procedure, shortened: as §3
[28] = tested on: Mycolicibacterium smegmatis; experiment: Antimycobacterial activity against Mycobacterium smegmatis atR33 assessed as decrease in drug resistance development at 300 nmol/disc after 2 to 3 days by paper disc method; type: functional, organism-based; procedure, shortened: as §1
[29] = tested on: Mycolicibacterium smegmatis MC2 155; experiment: Inhibition of STPK in Mycobacterium smegmatis MC2 155 expressing aminoglycoside phophotransferase-8 assessed as growth inhibition at 50 nmol/disk after 18 hrs in presence of kanamycin by paper disk method
[30] = tested on: Mycolicibacterium smegmatis MC2 155; experiment: Inhibition of STPK in Mycobacterium smegmatis MC2 155 expressing aminoglycoside phophotransferase-8 assessed as growth inhibition at 5 nmol/disk after 18 hrs in presence of kanamycin by paper disk method
[31] = tested on: Mycolicibacterium smegmatis; experiment: Antimycobacterial activity against Mycobacterium smegmatis atR9 assessed as decrease in drug resistance development at 200 nmol/disc after 2 to 3 days by paper disc method; type: functional, organism-based; procedure, shortened: as §2
[32] = tested on: Mycolicibacterium smegmatis; experiment: Antimycobacterial activity against Mycobacterium smegmatis atR8 assessed as decrease in drug resistance development at 200 nmol/disc after 2 to 3 days by paper disc method; type: functional, organism-based; procedure, shortened: as §2
[33] = tested on: Mycolicibacterium smegmatis; experiment: Antimycobacterial activity against Mycobacterium smegmatis atR10 assessed as decrease in drug resistance development at 200 nmol/disc after 2 to 3 days by paper disc method; type: functional, organism-based; procedure, shortened: as §1
[34] = tested on: Mycolicibacterium smegmatis; experiment: Antimycobacterial activity against Mycobacterium smegmatis atR17 assessed as decrease in drug resistance development at 200 nmol/disc after 2 to 3 days by paper disc method; type: functional, organism-based; procedure, shortened: as §1
[35] = tested on: Mycolicibacterium smegmatis MC2 155; experiment: Inhibition of STPK in Mycobacterium smegmatis MC2 155 expressing aminoglycoside phophotransferase-8 assessed as growth inhibition at 100 nmol/disk after 18 hrs in presence of kanamycin by paper disk method

Compound | MIC [5] [µM] | MIC [6] [µg/mL] | MIC [8] [µg/mL] | MIC [11] [µM] | MIC [13] [µg/mL] | MIC [14] [µg/mL] | MIC [15] [µg/mL] | MIC [17] [µg/mL] | MIC [19] [µg/mL] | MIC [20] [µg/mL] | MIC [23] [µM] | MIC [24] [µg/mL] | MIC [25] [µg/mL] | MIC [26] [µg/mL] | MIC [27] [µg/mL] | inhibition zone (IZ) [29] [mm] | also measured
O=C1c2c(O)ccc(O)c2C(=O)c2c(NCCNCCO)ccc(NCCNCCO)c21 |  |  |  |  |  |  |  |  |  |  |  |  |  |  |  |  | Activity [1]: inactive; Activity [2]: inactive
Cc1cc(C)n(-c2nnc3ncc(SC(C)C)n3n2)n1 | 3.5 (≈ 1.01 µg/mL) | 512 (≈ 1770 µM) | 512 (≈ 1770 µM) | 221 (≈ 64 µg/mL) | 1020 (≈ 3540 µM) | 512 (≈ 1770 µM) | 256 (≈ 885 µM) | 256 (≈ 885 µM) | 512 (≈ 1770 µM) | 256 (≈ 885 µM) | 221 (≈ 64 µg/mL) | 512 (≈ 1770 µM) | 512 (≈ 1770 µM) | 512 (≈ 1770 µM) | 256 (≈ 885 µM) | 13.3 | Activity [3]: inactive; Activity [4]: inactive; Activity [7]: inactive; Activity [9]: inactive; Activity [10]: inactive; Activity [12]: inactive; Activity [16]: inactive; Activity [18]: inactive; Activity [21]: inactive; Activity [22]: inactive; Activity [28]: inactive
Cc1cc(C)n(-c2nnc3nc(-c4ccccc4)c(SC(C)C)n3n2)n1 |  |  |  |  |  |  |  |  |  |  |  |  |  |  |  |  | inhibition zone (IZ) [30]: 11 mm
CCC(CCCO)Sc1cnc2nnc(-n3nc(C)cc3C)nn12 (stereo not given) |  |  |  |  |  |  |  |  |  |  |  |  |  |  |  |  | inhibition zone (IZ) [30]: 9.3 mm
c1cn(-c2nnc3nccn3n2)cn1 | 134 (≈ 25 µg/mL) | 32 (≈ 171 µM) | 32 (≈ 171 µM) | 134 (≈ 25 µg/mL) | 32 (≈ 171 µM) | 32 (≈ 171 µM) | 32 (≈ 171 µM) | 32 (≈ 171 µM) | 32 (≈ 171 µM) | 32 (≈ 171 µM) | 171 (≈ 32 µg/mL) | 32 (≈ 171 µM) | 32 (≈ 171 µM) | 32 (≈ 171 µM) | 32 (≈ 171 µM) | 12.8 | Activity [31]: inactive; Activity [32]: inactive; Activity [33]: inactive; Activity [34]: inactive
Cc1cc(C)n(-c2nnc3ncc(SCc4ccccc4)n3n2)n1 | 3 (≈ 1.01 µg/mL) | > 64 | > 64 | 59.3 (≈ 20 µg/mL) | > 64 | > 64 | > 64 | > 64 | > 64 | > 64 | 94.8 (≈ 32 µg/mL) | > 64 | > 64 | > 64 | > 64 |  | Activity [3]: inactive; Activity [4]: inactive; Activity [7]: inactive; Activity [9]: inactive; Activity [10]: inactive; Activity [12]: inactive; Activity [16]: inactive; Activity [18]: inactive; inhibition zone (IZ) [35]: 13.7 mm; Activity [21]: inactive; Activity [22]: inactive; Activity [28]: inactive
CCCCCCCNc1nnc2ncc(Sc3ccccc3)n2n1 |  |  |  |  |  |  |  |  |  |  |  |  |  |  |  | 12 | 
COc1ccc(OC)c(Sc2cnc3nnc(-n4nc(C)cc4C)nn23)c1 |  |  |  |  |  |  |  |  |  |  |  |  |  |  |  |  | inhibition zone (IZ) [35]: 9.3 mm
